Measured values: ChEMBL document CHEMBL1128301, “Cephalosporin derivatives of doxorubicin as prodrugs for activation by monoclonal antibody-beta-lactamase conjugates” (J Med Chem, 1995)

Legend:
[1] = substrate: COc1cccc2c1C(=O)c1c(O)c3c(c(O)c1C2=O)C[C@@](O)(C(=O)CO)C[C@@H]3OC1CC(NC(=O)OCC2=C(C(=O)O)N3C(=O)[C@@H](NC(=O)CCCC(=O)O)[C@H]3SC2)C(O)C(C)O1; assay: The kinetic constant(Km) value as spectrophotometrically by using Escherichia coli TEM-1 beta-lactamase (ECbL) enzyme as catalyst
In short: (§1)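 Spectrophotometric hydrolysis at 23 °C in PBS with 12.5 μg/mL BSA. EClbL was used at 0.1 μg/mL; BCbL and ECbL at 1.0 μg/mL. […] Initial velocities were linear over 1 min.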

[2] = substrate: COc1cccc2c1C(=O)c1c(O)c3c(c(O)c1C2=O)C[C@@](O)(C(=O)CO)C[C@@H]3OC1CC(NC(=O)OCC2=C(C(=O)O)N3C(=O)[C@@H](NC(=O)CCCC(=O)O)[C@H]3SC2)C(O)C(C)O1; assay: The kinetic constant(Km) value as spectrophotometrically by using Enterobacter cloacae P99 beta-lactamase (ECIbL) enzyme as catalyst
In short: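 Initial-velocity kinetics at 23 °C in PBS with 12.5 μg/mL bovine serum albumin. […] Hydrolysis followed by absorbance change at 230 nm or 260 nm, linear over 1 min. Km from direct linear plots, mean of at least three independent experiments.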

[3] = substrate: COc1cccc2c1C(=O)c1c(O)c3c(c(O)c1C2=O)C[C@@](O)(C(=O)CO)C[C@@H]3OC1CC(NC(=O)OCC2=C(C(=O)O)N3C(=O)[C@@H](NC(=O)CCCC(=O)O)[C@H]3SC2)C(O)C(C)O1; assay: The kinetic constant(Km) value as spectrophotometrically by using Bacillus cereus beta-lactamase (BCbL) enzyme as catalyst; in short: as §1

B1: Beta-lactamase TEM (Escherichia coli), P62593 (protein)
chain: MSIQHFRVALIPFFAAFCLPVFAHPETLVKVKDAEDQLGARVGYIELDLNSGKILESFRPEERFPMMSTFKVLLCGAVLSRVDAGQEQLGRRIHYSQNDLVEYSPVTEKHLTDGMTVRELCSAAITMSDNTAANLLLTTIGGPKELTAFLHNMGDHVTRLDRWEPELNEAIPNDERDTTMPAAMATTLRKLLTGELLTLASRQQLIDWMEADKVAGPLLRSALPAGWFIADKSGAGERGSRGIIAALGPDGKPSRIVVIYTTGSQATMDERNRQIAEIGASLIKHW
B1 was tested, and the Km [1] was 73 µM.

B2: Beta-lactamase (Enterobacter cloacae), P05364 (protein)
chain: MMRKSLCCALLLGISCSALATPVSEKQLAEVVANTITPLMKAQSVPGMAVAVIYQGKPHYYTFGKADIAANKPVTPQTLFELGSISKTFTGVLGGDAIARGEISLDDAVTRYWPQLTGKQWQGIRMLDLATYTAGGLPLQVPDEVTDNASLLRFYQNWQPQWKPGTTRLYANASIGLFGALAVKPSGMPYEQAMTTRVLKPLKLDHTWINVPKAEEAHYAWGYRDGKAVRVSPGMLDAQAYGVKTNVQDMANWVMANMAPENVADASLKQGIALAQSRYWRIGSMYQGLGWEMLNWPVEANTVVEGSDSKVALAPLPVAEVNPPAPPVKASWVHKTGSTGGFGSYVAFIPEKQIGIVMLANTSYPNPARVEAAYHILEALQ
B2 showed a Km [2] of 83 µM.

B3: Metallo-beta-lactamase type 2 (Bacillus cereus), P14488 (protein)
chain: MKNTLLKLGVCVSLLGITPFVSTISSVQAERTVEHKVIKNETGTISISQLNKNVWVHTELGYFSGEAVPSNGLVLNTSKGLVLVDSSWDDKLTKELIEMVEKKFKKRVTDVIITHAHADRIGGMKTLKERGIKAHSTALTAELAKKNGYEEPLGDLQSVTNLKFGNMKVETFYPGKGHTEDNIVVWLPQYQILAGGCLVKSASSKDLGNVADAYVNEWSTSIENVLKRYGNINLVVPGHGEVGDRGLLLHTLDLLK
With B3 the Km [3] was 56 µM.
